This is a sample that favours compounds with a hit; in the whole collection about 4.6% have one here.
OX1R antag-1 – blocks the human orexin 1 receptor; O43613; OX1R-expressing cells, FRET antagonist read-out; inhibition, % at 6.6 µM; 330,000 compounds, 1.8% hits; in the data active = inhibition mostly above about 38%, no sharp cut-off; inactive = mostly below about 40%;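 note: 0% = agonist challenge alone and 100% = reference antagonist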
GPR7 antag – antagonists of human GPR7 (neuropeptides B/W receptor 1); GPR7-expressing cells, fluorescence antagonist assay; inhibition, % at 4.4 µM; 290,000 compounds, 1.1% hits; in the data active = inhibition above about 16%, passing the limit was not always enough;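 note: cells stimulated with the agonist NPW; 0% = agonist with vehicle and 100% = vehicle without agonist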
Target sequence (P48145 whole entry, looked up): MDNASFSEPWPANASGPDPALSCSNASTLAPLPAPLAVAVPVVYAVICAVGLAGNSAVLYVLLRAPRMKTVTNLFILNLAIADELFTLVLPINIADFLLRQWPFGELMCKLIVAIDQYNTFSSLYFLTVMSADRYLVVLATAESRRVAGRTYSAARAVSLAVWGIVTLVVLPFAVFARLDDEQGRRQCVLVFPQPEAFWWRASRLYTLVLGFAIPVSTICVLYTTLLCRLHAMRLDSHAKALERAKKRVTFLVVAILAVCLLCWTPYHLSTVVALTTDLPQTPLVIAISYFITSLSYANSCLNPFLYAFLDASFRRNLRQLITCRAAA
TAAR1 ag – human TAAR1 agonism; Q96RJ0; 360,000 compounds, 0.99% hits; activation, % at 3 µM; CHO RD-HGA16 TAAR1, Fluo-8 calcium fluorescence; vehicle wells 0%, saturating PEA agonist 100%;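 active = activation above the mean activation of all test compounds in the run plus 3 SD, cut at about 38% in these data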
Target sequence (Q96RJ0 whole entry, looked up): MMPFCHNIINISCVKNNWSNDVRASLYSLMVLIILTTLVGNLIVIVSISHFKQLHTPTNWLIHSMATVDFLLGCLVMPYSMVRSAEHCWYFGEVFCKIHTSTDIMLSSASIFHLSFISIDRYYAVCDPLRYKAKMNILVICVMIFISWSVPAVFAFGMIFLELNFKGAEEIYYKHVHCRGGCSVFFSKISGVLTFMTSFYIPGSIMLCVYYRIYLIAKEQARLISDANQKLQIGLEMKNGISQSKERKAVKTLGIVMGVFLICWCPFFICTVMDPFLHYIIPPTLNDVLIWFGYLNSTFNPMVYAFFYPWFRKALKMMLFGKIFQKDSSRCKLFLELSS
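Repeats: no replicates (n 1) | Material: CHO-derived RD-HGA16 cells with stable Gα16 and human TAAR1 | Technique: Kinetic Fluo-8 calcium fluorescence | Schedule: 17-24 h seeding, 75 min 37 °C dye, 30 min RT | Evaluation: % activation from peak over basal fluorescence ratio, DMSO-to-PEA scaled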
TAAR1 antagonist – antagonists of human TAAR1; Q96RJ0; inhibition, % at 3 µM; CHO RD-HGA16 TAAR1, Fluo-8 calcium fluorescence, antagonist; 360,000 compounds, 1.5% hits; AID 624466;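 active = inhibition above a per-plate cutoff, the mean inhibition of test compounds on that plate plus 3 SD, cut at about 49% in these data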;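 note: 0% = DMSO plus EC80 beta-PEA response and 100% = DMSO alone without agonist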
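Test system: hTAAR1-expressing CHO RD-HGA16 cells, Gα16-coupled; Probe or stimulus: EC80 β-phenethylamine stimulus; Compound dosing: single nominal final test compound concentration of 3 µM; Timing: 140 s kinetic read after compound, 140 s after agonist; Signal: Fluo-8 calcium-sensitive fluorescence; Measure: % inhibition of agonist calcium response; Controls: DMSO and EC80 PEA controls.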
OX1R antag-2 – blocks the human orexin 1 receptor | inhibition, % at 5 µM | AID 434989 | 330,000 compounds, 0.43% hits | O43613 | CHO/OX1R cells, Fluo-8 calcium fluorescence, orexin A;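 active = inhibition above its plate's threshold, mean inhibition of all tested compounds on the plate plus 3 SD, cut at about 37% in these data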;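 note: 0% = orexin A challenge wells and 100% = SB-334867-A antagonist wells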
CHO parental Ca – counter-screen for OX1R antagonists: effect in parental CHO cells. parental CHO-K1, ATP-induced calcium, Fluo-8 fluorescence. inhibition, % at 5.6 µM. 330,000 compounds, 0.63% hits. AID 463079;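 active = inhibition above that plate's mean sample inhibition plus 3 SD, cut at about 26% in these data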;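 note: 0% = ATP-challenged DMSO wells and 100% = DMSO wells without ATP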
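Test system: parental CHO cells; detection: calcium-sensitive Fluo-8 fluorescence; evaluation: percent inhibition of calcium signal; also added: ATP as calcium-mobilizing challenge; repeats: one well per compound; control set: ATP-challenged DMSO wells low, unchallenged DMSO wells high; compound: single nominal dose of 5.6 µM per compound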
TAAR1 nonsel count – nonselective antagonist in TAAR1 antagonist counter-screen; shares compounds with TAAR1 antagonist; 2,400 compounds, 77% hits; counterscreen cell line, calcium fluorescence, antagonist mode; inhibition, % at 3 µM; in the data active = inhibition above about 22%;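 note: CHO-Ga16 host cells stimulated with ATP at an EC80 level; 0% = agonist EC80 plus vehicle and 100% = vehicle without agonist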
TAAR1 antag conf – human TAAR1 antagonism, confirmed; shares compounds with TAAR1 antagonist; TAAR1-expressing cells, fluorescence antagonist read-out; inhibition, % at 3 µM; 2,400 compounds, 40% hits; in the data active = inhibition above about 49%;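 note: CHO-Ga16 host cells challenged with agonist PEA near its EC80; 0% = agonist at EC80 plus vehicle and 100% = vehicle with no agonist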
Ga16 ag counter-1 – nonselective Ga16 agonism, counter-screen; activation, % at 3 µM; 2,400 compounds, 18% hits; Ga16-expressing cells, calcium fluorescence, agonist counterscreen; AID 651953; shares compounds with TAAR1 antagonist; in the data active = activation above about 12%;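 note: 0% = vehicle wells and 100% = saturating stimulus response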
TAAR1 ag counter – counter-screen for human TAAR1 antagonists: TAAR1 agonists | shares compounds with TAAR1 antagonist | 2,400 compounds, 2% hits | activation, % at 3 µM | hTAAR1 cell line, fluorescence activation, agonist mode; in the data active = activation above about 37%;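 note: CHO cells stably expressing TAAR1 with calcium dye readout; 0% = DMSO vehicle and 100% = full agonist response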
TAAR1 ag conf – confirmation of human TAAR1 agonists; shares compounds with TAAR1 ag; CHO RD-HGA16 TAAR1, Fluo-8 calcium fluorescence; scaled: DMSO 0%, maximal phenethylamine 100%; activation, % at 3 µM; 2,400 compounds, 82% hits;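 active = activation above a cutoff set at the run's mean compound activation plus 3 SD, cut at about 39% in these data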
Ga16 ag counter-2 – counter-screen for TAAR1 agonists: nonselective agonists in parental cells. CHO-Ga16 parental, Fluo-8 calcium fluorescence; normalized to maximal ATP response, DMSO zero. activation, % at 3 µM. 2,400 compounds, 50% hits. shares compounds with TAAR1 ag. AID 651787;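 active = activation above the run cutoff, the mean activation over all tested wells plus 3 SD, cut at about 12% in these data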;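 note: 0% = DMSO wells and 100% = maximal ATP response on the peak over basal ratio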
TAAR1 desensitize – TAAR1 response desensitization, agonist counter-screen. shares compounds with TAAR1 ag. 2,400 compounds, 46% hits. CHO RD-HGA16 hTAAR1, Fluo-8 calcium, beta-PEA response inhibition. inhibition, % at 3 µM;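 active = inhibition above the run cutoff, the mean inhibition of all test compounds plus 3 SD, cut at about 49% in these data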;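 note: beta-PEA stimulus applied at its EC80; loss of beta-PEA calcium signal after compound pretreatment read as receptor desensitization; 0% = DMSO with beta-PEA at EC80 and 100% = DMSO alone without agonist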
Ga16 antag count – nonselective Ga16 antagonism, counter-screen | shares compounds with TAAR1 ag | inhibition, % at 3 µM | 2,400 compounds, 39% hits | CHO-Ga16 ATP-induced calcium, Fluo-8 fluorescence;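 active = inhibition above the plate's mean compound inhibition plus 3 SD, computed per plate, cut at about 22% in these data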;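 note: 0% = EC80 ATP with DMSO and 100% = DMSO wells without ATP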
Starred values were filed as active, the others as inactive; . = no result given.

SMILES	OX1R antag-1	GPR7 antag	TAAR1 ag	TAAR1 antagonist	OX1R antag-2	CHO parental Ca	TAAR1 nonsel count	TAAR1 antag conf	Ga16 ag counter-1	TAAR1 ag counter	others
Brc1ccc2c(c1)-n1nncc1CNC2	.	.	1.8	-16.9	.	.	.	.	.	.
O=c1c2ccccc2nc(-c2ccccc2)n1-c1ccccc1	9.8	-14.1	9.0	-4.3	-11.6	-10.9	.	.	.	.
COC(=O)C1=C(c2c(C)noc2C)C[C@@H]2CC[C@H]1N2C(=O)NCCOc1ccc(OC)cc1	0.7	.	9.4	4.2	-33.8	-21.5	.	.	.	.
N#CC1c2ccccc2-n2nncc2CN1S(=O)(=O)c1ccccc1 (stereo not drawn)	.	.	1.6	-21.5	.	.	.	.	.	.
CN1CCN(CC(=O)Nc2ccc([N+](=O)[O-])cc2C(=O)c2ccccc2)CC1	31.1	0.7	4.7	103.9*	-34.9	0.8	2.1	-1.0	0.8	4.1
COc1ccc(C(=O)N2CCOCC2)cc1S(=O)(=O)N1CCC(C)CC1	12.7	-10.3	12.0	-6.3	-12.5	-1.5	.	.	.	.
COc1ccc(-n2nnnc2C(c2cccs2)N2CCC(n3c(=O)[nH]c4ccccc43)CC2)cc1 (stereo not drawn)	.	.	12.2	71.4*	.	.	18.5	46.2	8.3	25.9
c1ccc2cc(CC3=NCCN3)ccc2c1	16.6	-3.0	87.1*	66.1*	-12.3	-20.7	.	.	.	.	TAAR1 ag conf=98.1*;Ga16 ag counter-2=3.0;TAAR1 desensitize=86.7*;Ga16 antag count=3.7
CCOC(=O)CC(SP1(=S)OCC2(CC=CCC2)CO1)C(=O)OCC (stereo not drawn)	.	.	7.7	69.7*	.	.	39.4*	61.0*	9.0	7.0
COc1ccc(-n2nnnc2C(C2CC2)N2CCC(n3c(=O)[nH]c4ccccc43)CC2)cc1 (stereo not drawn)	.	.	31.5	72.3*	.	.	18.8	51.0*	10.8	17.9
O=c1[nH]c2ccccc2n1C1CCN(C(c2cc3ccccc3o2)c2nnnn2Cc2ccccc2)CC1 (stereo not drawn)	.	.	12.2	61.5*	.	.	27.6*	53.4*	7.4	12.1
Cc1c(N=Nc2c(O)[nH]c(=O)[nH]c2=O)c(=O)n(-c2ccccc2)n1C	35.1	-1.9	-0.8	6.7	4.3	-10.3	.	.	.	.
Oc1ccccc1CN(CCc1ccccc1)Cc1ccccc1	29.8	-11.3	48.8*	31.8	-52.5	-35.7	.	.	.	.	TAAR1 ag conf=74.6*;Ga16 ag counter-2=15.9*;TAAR1 desensitize=89.4*;Ga16 antag count=13.8
CC[C@@H](C(N)=O)N1CCCC1=O	18.4	-11.7	.	.	-5.2	-5.4	.	.	.	.
COc1cccc(NP(=O)(Oc2ccccc2)Oc2ccccc2)c1	28.5	9.6	6.5	71.8*	-16.0	-26.7	26.6*	48.8*	7.6	7.4
Cc1cccc(C)c1-n1nnnc1C(c1cc2ccccc2o1)N1CCC(n2c(=O)[nH]c3ccccc32)CC1 (stereo not drawn)	.	.	0.3	37.0	.	.	.	.	.	.
CC(C)C12CN3CCN(CC(C3)/C1=N\O)C2	13.2	0.0	-3.0	107.7*	-18.3	-9.8	4.8	9.7	-0.5	0.4
O=c1cc(C(F)(F)F)c2cc3c4c(c2o1)CCCN4CCC3	29.2	11.8	194.6*	95.3*	91.7*	72.8*	.	.	.	.	TAAR1 ag conf=89.0*;Ga16 ag counter-2=111.6*;TAAR1 desensitize=70.4*;Ga16 antag count=75.2*
CCC(c1nnnn1C1CCCCC1)N1CCC2(CC1)C(=O)NCN2c1ccccc1 (stereo not drawn)	.	.	6.2	-7.1	.	.	.	.	.	.
CCOC(=O)[C@]12Cc3ccccc3[C@H]1N(Cc1ccccc1)C(=O)c1cc(F)c(F)cc12	.	.	-1.0	-30.0	.	.	.	.	.	.
O=S(=O)(c1ccc(Cl)cc1)N1Cc2ccc(Br)cc2-n2nncc2C1	.	.	0.8	-3.5	.	.	.	.	.	.
Cn1c2ccccc2c2c(C(=O)N3CCC4(CC3)OCCO4)cn(C3CCCC3)c(=O)c21	12.4	-5.0	19.6	55.7*	-19.0	-9.7	22.8*	42.4	9.7	9.4
COC(=O)C1=C(c2ccc(OC(F)(F)F)cc2)C[C@@H]2CC[C@H]1N2C(=O)NC1CC1	3.7	.	7.8	14.9	-9.2	-10.1	.	.	.	.
O=c1[nH]c2ccccc2n1C1CCN(Cc2ccc(-c3[nH]c4cc5ncnc5cc4nc3-c3ccccc3)cc2)CC1	.	.	4.7	66.8*	.	.	21.0	40.5	5.7	12.1
O=C(O)CC1OCC=C2CN3CCC45c6ccccc6NC4C1C2CC35 (stereo not drawn)	6.4	-10.6	0.0	2.9	-5.0	-17.6	.	.	.	.
SMILES	OX1R antag-1	GPR7 antag	TAAR1 ag	TAAR1 antagonist	OX1R antag-2	CHO parental Ca	TAAR1 nonsel count	TAAR1 antag conf	Ga16 ag counter-1	TAAR1 ag counter	others
COc1ccc(CCNC2CCCCCC2)cc1	14.3	-12.7	4.4	2.0	-19.1	-9.9	.	.	.	.
C[C@]12CCC3C(CC[C@@H]4C[C@@H](O)CC[C@]34C)C1CC[C@@H]2O (stereo partly drawn)	.	.	8.7	3.2	.	.	.	.	.	.
O=P(Nc1ccccc1)(Nc1ccccc1)Oc1ccccc1	13.8	-2.8	15.0	40.9	-19.9	-18.6	.	.	.	.
O=P(Oc1ccccc1)(Oc1ccccc1)C(Nc1ccccc1)c1ccccc1 (stereo not drawn)	11.4	-1.9	1.2	87.8*	-31.2	-22.9	24.6*	56.7*	2.8	3.8
CC(C)C[C@@H]1NC(=O)[C@H](Cc2ccccc2)N(C)C(=O)[C@H](C)NC(=O)c2ccccc2NC(=O)[C@H](Cc2ccc(O)cc2)N(C)C1=O	9.6	.	10.4	70.0*	-18.3	-15.1	31.7*	51.5*	8.5	8.0
O=c1[nH]c2ccccc2n1C1CCN(C(c2cccs2)c2nnnn2-c2ccc3c(c2)OCCO3)CC1 (stereo not drawn)	.	.	22.6	59.0*	.	.	16.1	42.1	9.1	27.5
